Laboratory results reported in ChEMBL document CHEMBL4190239, “A novel structural class of coumarin-chalcone fibrates as PPARα/γ agonists with potent antioxidant activities: Design, synthesis, biological evaluation and molecular docking studies” (Eur J Med Chem, 2017).
pEC50, pIC50: −log10 of the molar value.

Tests used:
[1] = molecular target: T1, Peroxisome proliferator-activated receptor alpha (Homo sapiens, UniProt Q07869); assay: Agonist activity at GAL4-fused PPARalpha LBD (unknown origin) expressed in HEK293 cells assessed as receptor transactivation after 18 hrs by dual luciferase reporter gene assay; assay type: cell-based; details: for pEC50: read-out: EC50; for EC50: hek293
T1 sequence (Q07869 whole entry): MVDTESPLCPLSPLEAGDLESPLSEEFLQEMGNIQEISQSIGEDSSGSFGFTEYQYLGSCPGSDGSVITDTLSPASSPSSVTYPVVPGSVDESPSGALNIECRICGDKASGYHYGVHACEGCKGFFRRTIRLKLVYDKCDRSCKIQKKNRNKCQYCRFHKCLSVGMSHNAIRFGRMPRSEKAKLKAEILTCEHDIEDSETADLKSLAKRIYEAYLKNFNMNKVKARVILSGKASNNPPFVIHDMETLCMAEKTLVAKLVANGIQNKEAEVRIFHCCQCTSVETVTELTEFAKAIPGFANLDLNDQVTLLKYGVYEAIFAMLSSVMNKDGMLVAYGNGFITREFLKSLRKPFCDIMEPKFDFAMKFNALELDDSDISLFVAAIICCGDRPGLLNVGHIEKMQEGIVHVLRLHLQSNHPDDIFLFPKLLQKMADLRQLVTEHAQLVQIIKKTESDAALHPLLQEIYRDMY

[2] = molecular target: T2, Peroxisome proliferator-activated receptor gamma (Homo sapiens, UniProt P37231); assay: Agonist activity at GAL4-fused PPARgamma LBD (unknown origin) expressed in HEK293 cells assessed as receptor transactivation after 18 hrs by dual luciferase reporter gene assay; assay type: cell-based; details: for pEC50: read-out: EC50; for EC50: hek293
T2 sequence (P37231 whole entry): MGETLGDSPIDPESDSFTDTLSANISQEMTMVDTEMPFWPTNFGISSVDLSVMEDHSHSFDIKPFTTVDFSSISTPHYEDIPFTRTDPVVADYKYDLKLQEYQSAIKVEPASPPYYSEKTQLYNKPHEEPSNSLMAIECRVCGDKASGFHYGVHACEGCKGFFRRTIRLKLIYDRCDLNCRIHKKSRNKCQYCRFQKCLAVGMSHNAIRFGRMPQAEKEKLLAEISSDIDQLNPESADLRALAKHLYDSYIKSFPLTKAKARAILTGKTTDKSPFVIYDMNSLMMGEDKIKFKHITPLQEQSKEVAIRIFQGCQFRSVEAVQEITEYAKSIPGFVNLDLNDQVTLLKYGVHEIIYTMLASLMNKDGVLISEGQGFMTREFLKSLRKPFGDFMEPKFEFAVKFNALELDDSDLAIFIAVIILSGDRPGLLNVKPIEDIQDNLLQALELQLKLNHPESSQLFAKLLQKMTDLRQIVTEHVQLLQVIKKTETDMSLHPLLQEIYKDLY

[3] = Antioxidant activity assessed as ABTS radical scavenging activity after 30 mins; assay type: functional
[4] = molecular target: T3, Peroxisome proliferator-activated receptor gamma (Homo sapiens) (UniProt P37231); assay: Agonist activity at GAL4-fused PPARgamma LBD (unknown origin) expressed in HEK293 cells assessed as receptor transactivation at 10 uM after 18 hrs by dual luciferase reporter gene assay; assay type: cell-based
T3 sequence (whole entry): T2 sequence (P37231 whole entry)
Outline: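 HEK293 grown in DMEM/10% FBS to 70–80% confluence, plated, switched to FCS-free medium, transiently transfected per well with GAL4-PPARγLBD plasmid (30 ng), reporter (50 ng), renilla normalization vector (20 ng) and pGEM carrier (40 ng). Ligand added 8 h post-transfection for 18 h; firefly and renilla luciferase read by dual-luciferase kit; activation expressed as fold.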

Structure (SMILES)	pEC50 [1]	pEC50 [2]	pIC50 [3]	EC50 [1]	fold change (FC) [4]	EC50 [2]
CCOC(=O)C(C)(C)Oc1ccc(C(=O)c2cc3ccccc3oc2=O)cc1	4.90	5.28	< 4.00			
CCOC(=O)C(C)(C)Oc1ccc(C(=O)c2cc3cc([N+](=O)[O-])ccc3oc2=O)cc1	5.16	6.04	4.73			
CC(C)(Oc1ccc(C(=O)c2cc3c(ccc4ccccc43)oc2=O)cc1)C(=O)O		4.25	< 4.00	Not Active		
CCOC(=O)C(C)(C)Oc1ccc(C(=O)c2cc3cc(Cl)ccc3oc2=O)cc1			< 4.00		0.95	
CCOC(=O)C(C)(C)Oc1ccc(C(=O)C2Cc3cc(C)ccc3OC2=O)cc1 (stereo not given)			4.99		0.8	
CCOC(=O)C(C)(C)Oc1ccc(C(=O)C2Cc3c(ccc4ccccc34)OC2=O)cc1 (stereo not given)			4.82		1.05	
CCOC(=O)C(C)(C)Oc1ccc(C(=O)c2cc3cc(C)ccc3oc2=O)cc1			5.07		1.01	
CCOC(=O)C(C)(C)Oc1ccc(C(=O)C2Cc3ccccc3OC2=O)cc1 (stereo not given)		4.40	5.03	Not Active		
CC(C)(Oc1ccc(C(=O)c2cc3ccccc3oc2=O)cc1)C(=O)O	4.96	5.44	< 4.00			
CCOC(=O)C(C)(C)Oc1ccc(C(=O)c2cc3cc(OC)c(OC)cc3oc2=O)cc1			< 4.00		1.01	
Cc1ccc2oc(=O)c(C(=O)c3ccc(OC(C)(C)C(=O)O)cc3)cc2c1			< 4.00		1.04	
Cc1c(C)c2c(c(C)c1O)CCC(C)(C(=O)O)O2 (stereo not given) [TROLOX]			4.60			
CCOC(=O)C(C)(C)Oc1ccc(C(=O)c2cc3cc(F)ccc3oc2=O)cc1			< 4.00	Not Active		Not Active
CCOC(=O)C(C)(C)Oc1ccc(C(=O)c2cc3cc(N)ccc3oc2=O)cc1			< 4.00	Not Active		Not Active
CCOC(=O)C(C)(C)Oc1ccc(C(=O)c2cc3cc(C(C)(C)C)cc(C(C)(C)C)c3oc2=O)cc1			< 4.00		0.81	
CCOC(=O)C(C)(C)Oc1ccc(C(=O)C2Cc3cc(OC)c(OC)cc3OC2=O)cc1 (stereo not given)			4.77		0.9	
CCOC(=O)C(C)(C)Oc1ccc(C(=O)c2cc3c(ccc4ccccc43)oc2=O)cc1			< 4.00		0.83	
